Consider 15 compounds from ChEMBL document CHEMBL4325870, “Synthesis and biological evaluation of 3-aryl-quinolin derivatives as anti-breast cancer agents targeting ERα and VEGFR-2” (Eur J Med Chem, 2019).

pIC50: −log10 of the molar value. The source made the active and inactive calls. The rule behind the calls is not given here.

One series has as its system HUVEC. The experiment in a line: Antiproliferative activity against HUVEC after 48 hrs by MTT assay. Particulars: Homo sapiens. The format is functional, cell-based. Put shortly:
(§1)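 Cells kept in RPMI1640 with 10% FBS and penicillin/streptomycin at 37 °C, 5% CO2. Seeded at 1 x 10^5/mL, grown 24 h, then exposed to compound-containing medium for 48 h; controls received 1% DMSO medium. MTT (5 mg/mL) added for 4 h in the dark, formazan dissolved in DMSO, absorbance read. Value is concentration giving 50% growth inhibition.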
For orientation: Formazan colour is commonly taken as a measure of viable cells.

In series [1] the test system is Ishikawa. The experiment in a line: Antiproliferative activity against human Ishikawa cells after 48 hrs by MTT assay. It counts as functional. In a few lines: as §1
For series [2], the system named is MCF7. The experiment in a line: Antiproliferative activity against human MCF7 cells after 48 hrs by MTT assay. The format is functional, cell-based. The note with it: MCF7, 48 h. Put shortly: as §1
The target of series [3] is Vascular endothelial growth factor receptor 2 (Homo sapiens, UniProt P35968).
Series [4] deals with MCF7. The series can be described thus: Effect on progesterone receptor mRNA expression in non-stimulated human MCF7 cells at 1 uM by SYBR green dye based RT-PCR analysis. The format is ADME, cell-based. The note with it: mcf7, 1 µM. In a few lines: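 Real-time PCR on MCF-7 cells given compound at 1 μM alone, without estradiol. Amplification: 95 °C 2 min, then 40 cycles of 95 °C 10 s, 60 °C 30 s, 95 °C 10 s. PgR mRNA normalised to GAPDH by the ΔΔCT method; mean ± SD, n=3.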

Series [5] deals with MCF7. The experiment in a line: Cell cycle arrest in human MCF7 cells assessed as accumulation at G2 phase at 1.25 uM after 24 hrs by propidium iodide staining based flow cytometry (reference value: 31.48%). The format is functional. Put shortly: (§2)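 MCF-7 cells exposed to 1.25 μM compound or DMSO vehicle for 12 h and 24 h. Cells washed in ice-cold PBS, pelleted, fixed in ice-cold 70% ethanol, RNase-treated (0.1 mg/mL), stained with propidium iodide, and analysed by flow cytometry for G1, S and G2 phase distribution.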
(In flow cytometry, cells or beads pass a laser one at a time.)

The test system of series [6] is MCF7. The series can be described thus: Cell cycle arrest in human MCF7 cells assessed as accumulation at G1 phase at 1.25 uM after 12 hrs by propidium iodide staining based flow cytometry (reference value: 46.25%). It counts as functional. Put shortly: as §2
Series [7] relates to MCF7. The series can be described thus: Cell cycle arrest in human MCF7 cells assessed as accumulation at S phase at 1.25 uM after 24 hrs by propidium iodide staining based flow cytometry (reference value: 18.93%). It counts as functional. Put shortly: as §2
In series [8] the test system is MCF7. The experiment in a line: Cell cycle arrest in human MCF7 cells assessed as accumulation at G2 phase at 1.25 uM after 12 hrs by propidium iodide staining based flow cytometry (reference value: 31.48%). The format is functional. Put shortly:
as §2

The subject of series [9] is MCF7. The experiment in a line: Cell cycle arrest in human MCF7 cells assessed as accumulation at S phase at 1.25 uM after 12 hrs by propidium iodide staining based flow cytometry (reference value: 18.93%). It counts as functional. In a few lines:
as §2

The test system of series [10] is MCF7. The series can be described thus: Cell cycle arrest in human MCF7 cells assessed as accumulation at G1 phase at 1.25 uM after 24 hrs by propidium iodide staining based flow cytometry (reference value: 46.25%). It counts as functional. Put shortly:
as §2

Another series deals with T1, Estrogen receptor (Homo sapiens, UniProt P03372).
T1 sequence (P03372 whole entry): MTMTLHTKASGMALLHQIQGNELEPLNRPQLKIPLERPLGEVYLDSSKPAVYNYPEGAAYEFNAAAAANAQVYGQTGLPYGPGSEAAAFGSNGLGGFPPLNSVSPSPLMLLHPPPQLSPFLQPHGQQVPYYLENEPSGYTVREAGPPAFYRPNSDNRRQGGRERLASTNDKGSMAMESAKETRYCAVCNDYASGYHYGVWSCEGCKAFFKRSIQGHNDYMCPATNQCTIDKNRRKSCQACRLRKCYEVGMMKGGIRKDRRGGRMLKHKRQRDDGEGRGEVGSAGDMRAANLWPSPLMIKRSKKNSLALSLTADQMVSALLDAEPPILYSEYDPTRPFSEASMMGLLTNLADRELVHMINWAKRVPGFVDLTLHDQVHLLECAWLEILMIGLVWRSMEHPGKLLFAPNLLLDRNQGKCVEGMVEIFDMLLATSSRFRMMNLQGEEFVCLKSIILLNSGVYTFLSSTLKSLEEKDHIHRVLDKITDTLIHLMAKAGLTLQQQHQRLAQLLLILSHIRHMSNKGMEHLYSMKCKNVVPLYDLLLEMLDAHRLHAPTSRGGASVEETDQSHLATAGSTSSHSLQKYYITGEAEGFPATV
The series can be described thus: Displacement of fluorescent estrogen ligand from recombinant human full length untagged ERalpha expressed in Spodoptera frugiperda insect cells measured after 2 hrs by fluorescence polarization assay. For orientation: Polarisation of emitted light reports the rotation of a fluorescent probe.

Series [11] relates to Ishikawa. The series can be described thus: Stimulation of cell proliferation in human Ishikawa cells at 1 to 10 uM after 48 hrs by MTT assay. It counts as ADME, cell-based. In a few lines: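 Ishikawa endometrial cells in RPMI1640 with 10% FBS, seeded at 1 x 10^5/mL, exposed 48 h to compound at 1 μM or 10 μM, then read by MTT assay (5 mg/mL MTT, 4 h, dark, DMSO solubilisation, absorbance).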

Series [12] deals with MCF7. The experiment in a line: Antimigratory activity in human MCF7 cells assessed as inhibition of wound healing at 1.25 uM after 8 to 48 hrs by phase contrast microscopic analysis. It counts as functional, cell-based. Put shortly: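 Wound-healing assay: MCF-7 monolayers grown to full confluence in 24-well plates, scratched with a tip, washed twice with PBS, then given serum-free 1640 medium with or without compound at 1.25 μM. Wound closure photographed by phase-contrast microscopy (100×) at 8, 16, 24/48 h; migration rate quantified from images.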

Chain of Vascular endothelial growth factor receptor 2 (P35968 whole entry): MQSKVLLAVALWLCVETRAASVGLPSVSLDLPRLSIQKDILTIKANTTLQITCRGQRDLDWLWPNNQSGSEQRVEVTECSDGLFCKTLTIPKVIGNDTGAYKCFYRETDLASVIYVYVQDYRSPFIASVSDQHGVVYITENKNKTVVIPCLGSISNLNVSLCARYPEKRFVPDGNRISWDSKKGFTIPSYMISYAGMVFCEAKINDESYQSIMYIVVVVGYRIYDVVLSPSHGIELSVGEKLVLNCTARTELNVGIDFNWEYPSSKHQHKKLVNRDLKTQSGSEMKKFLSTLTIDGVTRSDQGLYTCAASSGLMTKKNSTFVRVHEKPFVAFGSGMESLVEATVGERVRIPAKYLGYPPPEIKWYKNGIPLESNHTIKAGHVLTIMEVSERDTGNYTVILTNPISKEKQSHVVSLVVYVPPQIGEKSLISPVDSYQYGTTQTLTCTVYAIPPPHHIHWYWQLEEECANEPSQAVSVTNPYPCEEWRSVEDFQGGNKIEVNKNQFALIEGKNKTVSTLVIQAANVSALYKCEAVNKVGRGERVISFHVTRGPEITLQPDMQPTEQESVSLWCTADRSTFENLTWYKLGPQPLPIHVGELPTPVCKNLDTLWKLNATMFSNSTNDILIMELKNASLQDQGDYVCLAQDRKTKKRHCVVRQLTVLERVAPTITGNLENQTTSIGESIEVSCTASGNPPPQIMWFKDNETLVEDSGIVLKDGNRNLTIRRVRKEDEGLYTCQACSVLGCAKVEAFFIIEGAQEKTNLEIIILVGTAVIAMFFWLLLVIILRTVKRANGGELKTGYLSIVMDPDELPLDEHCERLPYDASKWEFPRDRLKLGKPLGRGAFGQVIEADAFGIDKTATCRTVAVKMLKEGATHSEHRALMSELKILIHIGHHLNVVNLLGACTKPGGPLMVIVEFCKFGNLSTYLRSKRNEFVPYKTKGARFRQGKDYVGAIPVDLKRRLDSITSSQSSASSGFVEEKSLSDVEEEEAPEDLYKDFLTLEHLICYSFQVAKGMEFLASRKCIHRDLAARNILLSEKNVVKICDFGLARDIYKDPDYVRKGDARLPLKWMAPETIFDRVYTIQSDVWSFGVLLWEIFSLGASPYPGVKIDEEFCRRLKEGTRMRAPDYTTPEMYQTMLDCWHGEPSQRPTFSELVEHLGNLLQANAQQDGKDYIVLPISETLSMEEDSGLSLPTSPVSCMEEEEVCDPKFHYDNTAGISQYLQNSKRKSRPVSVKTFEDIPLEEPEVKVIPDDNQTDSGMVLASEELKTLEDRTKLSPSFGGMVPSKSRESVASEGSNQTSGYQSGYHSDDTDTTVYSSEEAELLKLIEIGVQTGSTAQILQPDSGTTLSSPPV

For orientation: pIC50 means the IC50 on a negative log10 scale, so that one unit is a factor of ten. In the case of `COc1ccc(-c2cc3ccc(OC)cc3nc2Nc2ccc(NC(=O)CN3CCCCC3)cc2)cc1`, the negative logarithm of the IC50 (pIC50) in the series on HUVEC is 4.63; in the series on MCF7 [2], 4.32; in [3] it was 7.10. This compound also registered an Activity with Ishikawa [1] above 50 µM.

Turning to `COc1ccc(-c2cc3ccc(OC)cc3nc2Nc2ccc(NC(=O)CN(C)C)cc2)cc1`, the pIC50 in the series with HUVEC was 5.04; in the series with MCF7 [2], 5.02; in series [3], 6.94. The Activity with Ishikawa [1] worked out at 8.4 µM.

Take `CCN(CC)CC(=O)Nc1ccc(Nc2nc3cc(OC)ccc3cc2-c2ccc(OC)cc2)cc1`: the pIC50 is 4.85 in the series with HUVEC, 4.76 in the series on MCF7 [2] and 7.00 in [3]. In the series on Ishikawa [1], this compound showed an Activity of 21.4 µM.

For `COc1ccc(-c2cc3cc(OC)ccc3nc2Nc2ccc(NC(=O)CN3CCN(C)CC3)cc2)cc1`, the Activity result in the series on MCF7 [4] is reported as “Non-Toxic”; in the series on MCF7 [5], 20.43%; in the series on MCF7 [6], 51.18%; in the series with MCF7 [7], 22.39%; in the series with MCF7 [8], 28.82%; in the series with MCF7 [9], 18.78%. The figures for the Activity with MCF7 [10], in the series on Ishikawa [1] and in the series on Ishikawa [11] were 54.63%, 1.8 µM and “Non-Toxic”, respectively. Besides, the negative-log IC50 (pIC50) in the series on HUVEC was 5.13; in the series on MCF7 [2], 5.74; at Estrogen receptor, 5.75; in series [3], 7.07.

Take `COc1ccc(-c2cc3ccc(OC)cc3nc2Nc2ccc(NC(=O)CN3CCCC3)cc2)cc1`: the figures for the negative-log IC50 (pIC50) (in the series on HUVEC; in the series on MCF7 [2]; in series [3]) were 5.07, 5.18 and 6.90, respectively. Moreover, in the series with Ishikawa [1], the Activity amounted to 8.2 µM.

`COc1ccc(-c2cc3cc(OC)ccc3nc2Nc2ccc(NC(=O)CN3CCCCC3)cc2)cc1`: the results for the negative-log IC50 (pIC50) (in the series with HUVEC; with MCF7 [2]; in series [3]) were below 4.30, below 4.30 and 7.10, respectively. This compound gave an Activity in the series on Ishikawa [1] above 50 µM.

For the compound `COc1ccc(-c2cc3ccc(OC)cc3nc2Nc2ccc(NC(=O)CN3CCOCC3)cc2)cc1`, the negative-log IC50 (pIC50) in the series on HUVEC is 5.04; in the series with MCF7 [2], below 4.30; in [3], 6.96. Besides, the Activity with Ishikawa [1] was above 50 µM.

Regarding `CC/C(=C(\c1ccccc1)c1ccc(OCCN(C)C)cc1)c1ccccc1` [TAMOXIFEN], the values for the Activity entry with MCF7 [4], in the series with Ishikawa [1] and with Ishikawa [11] were “Non-Toxic”, above 50 µM and “Toxic”, respectively. This compound had a pIC50 with MCF7 [2] of 4.78.

On to `CCN(CC)CC(=O)Nc1ccc(Nc2nc3ccc(OC)cc3cc2-c2ccc(OC)cc2)cc1`, for which the pIC50 in the series on HUVEC was 4.34; in the series on MCF7 [2], below 4.30; in series [3], 7.09. Further, the Activity in the series with Ishikawa [1] was above 50 µM.

`O=C(c1ccc(OCCN2CCCCC2)cc1)c1c(-c2ccc(O)cc2)sc2cc(O)ccc12` [RALOXIFENE]: the results for the Activity in the series with Ishikawa [1] and in the series on Ishikawa [11] were above 50 µM and “Toxic”, respectively. The compound also had a pIC50 in the series on MCF7 [2] of 4.90.

In the case of `CCN(CC)CCNC(=O)c1c(C)[nH]c(/C=C2\C(=O)Nc3ccc(F)cc32)c1C` [SUNITINIB], in the series with MCF7 [12], the inhibition result was “Active”. Besides, the negative-log IC50 (pIC50) in the series on HUVEC is 5.49. The same compound registered an Activity in the series with Ishikawa [1] of 14.3 µM.

Take `COc1ccc(-c2cc3cc(OC)ccc3nc2Nc2ccc(NC(=O)CN3CCOCC3)cc2)cc1`: the figures for the pIC50 (in the series with HUVEC; with MCF7 [2]; in series [3]) were below 4.30, below 4.30 and 6.93, respectively. In the series with Ishikawa [1], this compound gave an Activity above 50 µM.

As for `COc1ccc(-c2cc3cc(OC)ccc3nc2Nc2ccc(NC(=O)CN3CCCC3)cc2)cc1`, the pIC50 in the series with HUVEC is 4.88; with MCF7 [2], 5.14; in series [3], 6.88. The Activity in the series with Ishikawa [1] was determined as 10.3 µM.

As to `COc1ccc(-c2cc3cc(OC)ccc3nc2Nc2ccc(NC(=O)CN(C)C)cc2)cc1`, the negative-log IC50 (pIC50) is 4.65 with HUVEC, 4.40 in the series on MCF7 [2] and 6.96 in [3]. Besides, in the series on Ishikawa [1], the Activity is above 50 µM.

On to `COc1ccc(-c2cc3ccc(OC)cc3nc2Nc2ccc(NC(=O)CN3CCN(C)CC3)cc2)cc1`, for which the negative-log IC50 (pIC50) is 5.13 in the series with HUVEC, 5.55 with MCF7 [2], 5.63 at Estrogen receptor and 6.98 in [3]. Besides, the Activity in the series on Ishikawa [1] is 3.8 µM; in the series on Ishikawa [11], “Non-Toxic”.
